Test results reported in publication PMC8486320 (Journal of medicinal chemistry, 2021).
Values belong to the compound of their own block, whether it stands above or below them. Where no end group is shown, it is not given here. The star is where a group is joined. Crotonyl(E) = C/C=C/C(=O)*

Key:
AF9 = target: T1, AF9 (Homo sapiens, UniProt P42568); assay: Competitive peptide pulldown, AF9 with H3K9ac; assay type: binding; details: 20 μM compound
T1 sequence (P42568 1-145): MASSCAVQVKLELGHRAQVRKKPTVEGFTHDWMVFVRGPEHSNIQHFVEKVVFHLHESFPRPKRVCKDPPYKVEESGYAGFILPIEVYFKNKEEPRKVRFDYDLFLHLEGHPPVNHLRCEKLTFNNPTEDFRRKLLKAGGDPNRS

GAS41 [1] = target: T2, GAS41 (Homo sapiens, UniProt O95619); assay: Competitive peptide pulldown, GAS41 with H3K27ac; assay type: binding; details: 20 μM compound
YEATS2 = target: T3, YEATS2 (Homo sapiens, UniProt Q9ULM3); assay: Competitive peptide pulldown, YEATS2 with H3K27cr; assay type: binding; details: 20 μM compound
T3 sequence (Q9ULM3 201-332): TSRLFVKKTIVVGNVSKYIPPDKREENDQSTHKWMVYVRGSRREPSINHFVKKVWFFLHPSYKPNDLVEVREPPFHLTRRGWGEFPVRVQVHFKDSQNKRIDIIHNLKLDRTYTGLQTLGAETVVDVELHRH

YEATS2 YEATS domain = target: T4, YEATS2 YEATS domain (Homo sapiens, UniProt Q9ULM3); assay: AlphaScreen assay, YEATS2 YEATS / H3K27cr peptide; assay type: binding
T4 sequence (Q9ULM3 201-332): T3 sequence (Q9ULM3 201-332)

ENL = target: T5, ENL (Homo sapiens, UniProt Q03111); assay: Competitive peptide pulldown, ENL with H3K9ac; assay type: binding
T5 sequence (Q03111 1-145): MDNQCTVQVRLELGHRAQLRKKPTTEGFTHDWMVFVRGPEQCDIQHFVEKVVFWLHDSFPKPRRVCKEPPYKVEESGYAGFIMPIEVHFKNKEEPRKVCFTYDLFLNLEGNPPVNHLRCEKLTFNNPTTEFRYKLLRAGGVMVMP

GAS41 YEATS domain = GAS41 YEATS domain (Homo sapiens, UniProt O95619); assay: AlphaScreen assay, GAS41 YEATS / H3K27ac peptide; assay type: binding
HOXA9 gene expression = assay: qRT-PCR of HOXA9 gene expression in MOLM13 cells; assay type: cell-based, human
Outline: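 MOLM13 cells were treated with test compound or DMSO. Total RNA was extracted and reverse-transcribed, and HOXA9 was quantified by SYBR Green real-time PCR. Expression was normalised to GAPDH by the comparative Ct method; mean ± SEM, n = 3, two-tailed Student's t test.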

GAS41 [2] = target: T2, GAS41; assay: Cellular thermal shift assay; assay type: cell-based; details: MV4;11 and MOLM13 cells, 20 μM, 5 h, vs DMSO
Outline: (§1)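 Cells were incubated with 20 µM test compound for 5 h, washed three times in PBS and resuspended in PBS with protease inhibitors (about 3 million cells per aliquot). Aliquots were heated 3 min at the indicated temperatures, then held 2 min at room temperature. Cells were lysed with NP40/glycerol/DTT buffer plus three liquid-nitrogen/37 °C freeze-thaw cycles, and cleared at 13,000 rpm, 4 °C, 10 min. Soluble protein was read by western blot.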

ENL YEATS domain [3] = target: T6, ENL YEATS domain (Homo sapiens, UniProt Q03111); assay: 1H,15N HSQC NMR titration of ENL YEATS domain; assay type: binding; details: 15N-labelled His-ENL, ligand titrated
T6 sequence (Q03111 1-148): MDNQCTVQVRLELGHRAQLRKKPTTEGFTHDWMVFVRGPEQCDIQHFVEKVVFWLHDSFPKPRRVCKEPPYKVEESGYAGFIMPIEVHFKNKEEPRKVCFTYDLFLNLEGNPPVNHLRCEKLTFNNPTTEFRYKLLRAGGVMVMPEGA
Outline: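 15N-labelled YEATS domain was expressed in E. coli Rosetta-2 (DE3) pLysS in NH4Cl minimal medium (0.5 mM IPTG, 18 h, 16 °C) and purified by Ni-NTA then size exclusion. 1H,15N HSQC spectra were recorded at 298 K, 600 MHz, on 0.2 mM protein in 25–50 mM Tris-HCl pH 7.5, 150 mM NaCl, 0.2 mM TCEP, 10% D2O. Test compound or H3K27cr peptide (aa 22–31) was added stepwise at set protein:ligand molar ratios.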

MOLM13 cells = assay: Combinatorial treatment of compound 7 and JQ1, MOLM13; assay type: cell-based, human; details: 7 0 to 20 μM, JQ1 0–200 nM, Combenefit
Outline: (§2)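 Leukaemia cells kept in RPMI-1640 with 10% FBS were given DMSO, test compound, JQ1, or the two combined at a concentration matrix for 6 days. Viability was read by CellTiter-Glo luminescence as % surviving relative to DMSO. Drug interaction was scored as synergy using Combenefit.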

U2OS cells = assay: Cell growth inhibition assay; assay type: cell-based, human; details: even at 50 μM, ENL-independent cell line
MV4;11 cells [4] = assay: Cell growth inhibition assay; assay type: cell-based, human; details: compared with MOLM13 (5 and 10 μM), 3 days
MV4;11 cells [5] = assay: Combinatorial treatment of compound 7 and JQ1, MV4; assay type: cell-based, human; details: 7 0 to 20 μM, JQ1 0–200 nM, Combenefit
Outline: as §2

Caco-2 cell monolayers = assay: Caco-2 cell permeability assay; assay type: in vitro ADME; details: 10 μM, 2 hours, A-B direction
Outline: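 Flux was measured across polarised Caco-2 monolayers in triplicate, with ranitidine, talinolol and warfarin as controls. Apparent permeability (Papp) was calculated for the apical-to-basolateral direction.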

AF9 proteins = target: T7, AF9 proteins (Homo sapiens, UniProt P42568); assay: Cellular thermal shift assay; assay type: cell-based; details: HeLa cells, 20 μM, 5 h
T7 sequence (P42568 1-568): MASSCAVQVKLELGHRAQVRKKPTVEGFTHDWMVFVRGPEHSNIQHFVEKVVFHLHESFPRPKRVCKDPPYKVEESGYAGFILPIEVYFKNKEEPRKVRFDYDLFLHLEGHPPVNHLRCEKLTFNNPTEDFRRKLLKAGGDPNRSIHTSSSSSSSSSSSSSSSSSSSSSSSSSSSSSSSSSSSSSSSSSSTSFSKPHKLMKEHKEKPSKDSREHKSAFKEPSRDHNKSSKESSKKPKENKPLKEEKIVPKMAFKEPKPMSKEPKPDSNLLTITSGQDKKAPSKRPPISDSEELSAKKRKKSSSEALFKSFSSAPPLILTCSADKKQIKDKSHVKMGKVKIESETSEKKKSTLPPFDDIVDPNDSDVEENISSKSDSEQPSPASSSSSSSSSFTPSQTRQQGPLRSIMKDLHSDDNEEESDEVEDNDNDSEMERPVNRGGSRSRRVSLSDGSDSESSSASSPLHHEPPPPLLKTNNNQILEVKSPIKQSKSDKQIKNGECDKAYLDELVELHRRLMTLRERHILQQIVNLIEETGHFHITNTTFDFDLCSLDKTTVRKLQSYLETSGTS
Outline: as §1

ENL protein = target: T8, ENL protein (Homo sapiens, UniProt Q03111); assay: Cellular thermal shift assay; assay type: cell-based; details: 20 μM, 5 h
T8 sequence (Q03111 1-559): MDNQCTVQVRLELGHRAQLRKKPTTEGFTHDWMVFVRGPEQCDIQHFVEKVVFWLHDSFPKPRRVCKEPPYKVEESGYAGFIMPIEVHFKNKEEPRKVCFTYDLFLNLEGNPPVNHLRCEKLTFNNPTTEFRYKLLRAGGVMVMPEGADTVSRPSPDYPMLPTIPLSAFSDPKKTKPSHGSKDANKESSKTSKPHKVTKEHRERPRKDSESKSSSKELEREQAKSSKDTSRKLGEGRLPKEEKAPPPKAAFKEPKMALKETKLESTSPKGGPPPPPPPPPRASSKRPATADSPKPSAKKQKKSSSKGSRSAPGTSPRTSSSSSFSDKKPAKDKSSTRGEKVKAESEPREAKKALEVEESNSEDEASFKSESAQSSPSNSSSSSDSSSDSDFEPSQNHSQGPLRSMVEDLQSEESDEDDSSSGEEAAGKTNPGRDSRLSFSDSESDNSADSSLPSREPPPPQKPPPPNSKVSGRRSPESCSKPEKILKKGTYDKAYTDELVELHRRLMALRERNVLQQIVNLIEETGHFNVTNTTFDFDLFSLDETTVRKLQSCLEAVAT
Outline: as §1

ENL YEATS domain [6] = target: T9, ENL YEATS domain (Homo sapiens, UniProt Q03111); assay: AlphaScreen assay, His-ENL YEATS / biotin-H3K9ac interaction; assay type: binding; details: SAR comparison with 11 or 6
T9 sequence (Q03111 1-145): T5 sequence (Q03111 1-145)

T2 sequence (O95619 whole entry): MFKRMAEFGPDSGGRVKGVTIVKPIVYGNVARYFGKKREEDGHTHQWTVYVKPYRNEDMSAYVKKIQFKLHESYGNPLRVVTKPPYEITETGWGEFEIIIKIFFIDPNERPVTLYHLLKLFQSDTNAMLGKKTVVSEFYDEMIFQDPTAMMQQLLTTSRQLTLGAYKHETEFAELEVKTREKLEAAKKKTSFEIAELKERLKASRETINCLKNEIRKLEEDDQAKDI
Sequence of GAS41 YEATS domain (O95619 whole entry, the tested form may be a part): as the sequence (O95619 whole entry) above

Compound: O=C(NCc1ccc(CN2CCC2)cc1)c1ccc2nncn2c1 [compound 11, N-(4-(azetidin-1-ylmethyl)benzyl)-[1,2,4]triazolo[4,3-a]pyridine-6-carboxamide]
inhibition of AF9 binding to acylated histone peptide (AF9): none of these compounds showed notable inhibition
inhibition of GAS41 binding to acylated histone peptide (GAS41 [1]): none of these compounds showed notable inhibition
inhibition of YEATS2 binding to acylated histone peptide (YEATS2): none of these compounds showed notable inhibition
inhibition of ENL binding to H3K9ac (ENL; 1 μM compound): strongly inhibited

Compound: O=C(NCc1cccc(CN2CCC2)c1)c1ccc2nncn2c1 [compound 15, N-(3-(azetidin-1-ylmethyl)benzyl)-[1,2,4]triazolo[4,3-a]pyridine-6-carboxamide]
inhibition potency compared with parent compound (ENL YEATS domain [6]): did not result in any increase of potency

Compound: H3K27cr peptide: histone H3 residues 22–31 with a crotonylation at K27 (TKAARK(Crotonyl(E))SAPA; UniProt P68431 23-32, looked up, fragment) [reference compound]
chemical shift perturbations, exchange regime on the NMR timescale (ENL YEATS domain [3]): intermediate to fast exchange regime

Now from value to compound, other results behind:

inhibition of YEATS2 YEATS domain (IC50 measurement) (YEATS2 YEATS domain): no detectable inhibition
inhibition of ENL binding to H3K9ac (ENL; 5 μM compound): strongly inhibited
inhibition of GAS41 YEATS domain (IC50 measurement) (GAS41 YEATS domain): no detectable inhibition
Compound: CSc1ccc(CNC(=O)c2ccc3nncn3c2)cc1 [compound 1]
inhibition of AF9 binding to acylated histone peptide (AF9): none of these compounds showed notable inhibition
inhibition of GAS41 binding to acylated histone peptide (GAS41 [1]): none of these compounds showed notable inhibition
inhibition of YEATS2 binding to acylated histone peptide (YEATS2): none of these compounds showed notable inhibition

thermal stability of GAS41 protein (CETSA) (GAS41 [2]): little or no difference
chemical shift perturbations, exchange regime on the NMR timescale (ENL YEATS domain [3]): intermediate to slow exchange regime
inhibition of ENL binding to H3K9ac (ENL; 5 μM compound): strongly inhibited
Caco-2 permeability (Caco-2 cell monolayers): comparable to 11
thermal stability of AF9 protein (CETSA) (AF9 proteins): stabilized ENL but not AF9 proteins
thermal stability of ENL protein (CETSA) (ENL protein; HeLa cells): stabilized ENL
thermal stability of ENL protein (CETSA) (ENL protein; MV4;11 and MOLM13 cells, vs DMSO): bound and stabilized ENL proteins
Compound: CN(C)Cc1ccc(CNC(=O)c2ccc3nncn3c2)cc1 [compound 7, N-(4-((dimethylamino)methyl)benzyl)-[1,2,4]triazolo[4,3-a]pyridine-6-carboxamide]
inhibition of AF9 binding to acylated histone peptide (AF9): none of these compounds showed notable inhibition
lowest drug concentration effectively suppressing HOXA9 gene expression (HOXA9 gene expression): 2.5 µM
interaction with JQ1 in killing leukemia cells (MOLM13 cells): synergistic effect
response of U2OS cell growth to treatment (U2OS cells): little or no response
inhibition of GAS41 binding to acylated histone peptide (GAS41 [1]): none of these compounds showed notable inhibition
inhibition of YEATS2 binding to acylated histone peptide (YEATS2): none of these compounds showed notable inhibition
inhibition of MV4;11 cell growth (MV4;11 cells [4]): about double amounts of the compound were needed to achieve similar levels of inhibition
interaction with JQ1 in killing leukemia cells (MV4;11 cells [5]): synergistic effect

inhibition potency compared with parent compound (ENL YEATS domain [6]): greatly reduced the inhibition potency
Compound: CC(NC(=O)c1ccc2nncn2c1)c1ccc(CN2CCC2)cc1 (centres unmarked) [compound 16, N-(1-(4-(azetidin-1-ylmethyl)phenyl)ethyl)-[1,2,4]triazolo[4,3-a]pyridine-6-carboxamide]

inhibition of ENL binding to H3K9ac (ENL; 1 μM compound): strongly inhibited
Compound: O=C(NCc1ccc(CNc2ncc(F)cn2)cc1)c1ccc2nncn2c1 [compound 24, N-(4-(((5-fluoropyrimidin-2-yl)amino)methyl)benzyl)-[1,2,4]triazolo[4,3-a]pyridine-6-carboxamide]
inhibition of AF9 binding to acylated histone peptide (AF9): none of these compounds showed notable inhibition
inhibition of GAS41 binding to acylated histone peptide (GAS41 [1]): none of these compounds showed notable inhibition
inhibition of YEATS2 binding to acylated histone peptide (YEATS2): none of these compounds showed notable inhibition
